Source: PubChem BioAssay (The Scripps Research Institute Molecular Screening Center)
CHO parental Ca – counter-screen: ATP calcium response change in parental CHO cells; AID 463079; 330,000 tested, 0.63% active; parental CHO-K1, ATP-induced calcium, Fluo-8 fluorescence; inhibition, % at 5.6 µM;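 active means inhibition above that plate's mean sample inhibition plus 3 SD, cut at about 26% in these data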;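 further: 0% = ATP-challenged DMSO wells and 100% = DMSO wells without ATP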
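Test system: untransfected parental CHO cell line. Compound: one dose, 5.6 µM nominal. Detection: intracellular calcium via Fluo-8 no-wash fluorescent dye. Measure: % inhibition. Benchmarks: ATP-challenged DMSO wells low, unchallenged DMSO wells high.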
OX1R antag-1 – antagonists of human orexin 1 receptor; O43613; CHO/OX1R cells, Fluo-8 calcium fluorescence, orexin A; inhibition, % at 5 µM; 330,000 tested, 0.43% active; AID 434989;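 active means inhibition above its plate's threshold, mean inhibition of all tested compounds on the plate plus 3 SD, cut at about 37% in these data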;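 further: 0% = orexin A challenge wells and 100% = SB-334867-A antagonist wells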
GPR7 antagonist – antagonists of human GPR7 (neuropeptides B/W receptor 1). 290,000 tested, 1.1% active. GPR7-expressing cells, fluorescence antagonist assay. P48145. AID 1861. inhibition, % at 4.4 µM; in the data active means inhibition above about 16%, passing the limit was not always enough;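 further: cells stimulated with the agonist NPW; 0% = agonist with vehicle and 100% = vehicle without agonist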
Target sequence (P48145 whole entry, looked up): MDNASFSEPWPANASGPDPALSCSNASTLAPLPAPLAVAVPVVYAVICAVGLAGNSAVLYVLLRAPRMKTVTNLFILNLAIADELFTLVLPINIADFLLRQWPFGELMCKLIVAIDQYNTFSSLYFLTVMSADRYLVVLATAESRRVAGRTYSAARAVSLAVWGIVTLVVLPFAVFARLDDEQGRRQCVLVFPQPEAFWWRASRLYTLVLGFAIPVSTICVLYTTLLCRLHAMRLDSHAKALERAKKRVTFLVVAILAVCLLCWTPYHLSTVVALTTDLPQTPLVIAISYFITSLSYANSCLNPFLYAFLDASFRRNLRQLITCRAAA
TAAR1 antagonist – human TAAR1 antagonism. CHO RD-HGA16 TAAR1, Fluo-8 calcium fluorescence, antagonist. inhibition, % at 3 µM. Q96RJ0. 360,000 tested, 1.5% active;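 active means inhibition above a per-plate cutoff, the mean inhibition of test compounds on that plate plus 3 SD, cut at about 49% in these data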;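 further: 0% = DMSO plus EC80 beta-PEA response and 100% = DMSO alone without agonist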
Target sequence (Q96RJ0 whole entry, looked up): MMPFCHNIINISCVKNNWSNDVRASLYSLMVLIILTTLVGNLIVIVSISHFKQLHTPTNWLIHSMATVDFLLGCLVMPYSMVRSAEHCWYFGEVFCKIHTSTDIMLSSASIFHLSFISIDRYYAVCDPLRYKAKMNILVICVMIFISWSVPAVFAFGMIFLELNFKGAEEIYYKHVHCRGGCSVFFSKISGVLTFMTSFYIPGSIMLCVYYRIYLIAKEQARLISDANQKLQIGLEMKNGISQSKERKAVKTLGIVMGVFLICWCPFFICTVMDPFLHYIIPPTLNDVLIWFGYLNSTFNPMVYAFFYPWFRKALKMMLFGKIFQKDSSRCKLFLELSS
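Assay system: RD-HGA16 CHO cells with stable hTAAR1 and Gα16 / Reagent: EC80 β-phenethylamine stimulus / Doses: 3 µM, single point / Timing: dye loading 75 min at 37 °C, then 30 min room temperature / Measured by: Fluo-8 intracellular calcium dye fluorescence, real-time kinetic reads / Controls: vehicle wells and EC80 agonist wells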
TAAR1 ag – human TAAR1 agonism | activation, % at 3 µM | 360,000 tested, 0.99% active | AID 624467 | CHO RD-HGA16 TAAR1, Fluo-8 calcium fluorescence; vehicle wells 0%, saturating PEA agonist 100% | Q96RJ0;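 active means activation above the mean activation of all test compounds in the run plus 3 SD, cut at about 38% in these data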
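test system = CHO RD-HGA16 cells carrying human TAAR1 plus Gα16 | schedule = 17-24 h seeding, 75 min 37 °C dye, 30 min RT | compound dosing = 3 µM single concentration | control set = DMSO and PEA EC100 | replicates = n 1 | signal = Fluo-8 fluorescence, 5 s baseline then 140 s kinetic read | measure = percent activation vs PEA EC100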
OX1R antag-2 – OX1R (human) antagonism | 330,000 tested, 1.8% active | O43613 | AID 485270 | OX1R-expressing cells, FRET antagonist read-out | inhibition, % at 6.6 µM; in the data active means inhibition mostly above about 38%, no sharp cut-off; inactive means mostly below about 40%;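 further: 0% = agonist challenge alone and 100% = reference antagonist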
* = called active by the depositor; nt = no result shown. Compounds with a hit are over-represented: about 4.6% of the library has one in this group of screens.

SMILES | CHO parental Ca | OX1R antag-1 | GPR7 antagonist | TAAR1 antagonist | TAAR1 ag | OX1R antag-2
O=C(c1ccccc1)N1CCC(c2nc3c(nnn3Cc3ccccc3Cl)c(=O)[nH]2)CC1 | -35 | -34 | -5 | -7 | 3 | 13
COc1cccc(N2CCN(C(=O)CNC(=O)c3sc4ccccc4c3Cl)CC2)c1 | -8 | -23 | -23 | -5 | 0 | 10
Fc1cccc2sc(Nc3nnc(-c4ccco4)o3)nc12 | 41* | 29 | 1 | 3 | 4 | 44
Fc1ccc(CCNC(=S)Nc2ccc(F)c(Cl)c2)cc1 | 32* | 30 | 4 | 23 | 13 | 65
CC(=O)c1ccc(OCC(=O)c2cc(C)n(-c3ccc4c(c3)OCO4)c2C)cc1 | 53* | 19 | -7 | 10 | 4 | 32
Cc1ccc(NC(=O)c2ccc(C)cc2)cc1 | -12 | -2 | nt | -7 | 3 | 31
Cc1nc(SCc2ccc(Cl)c(Cl)c2)n[nH]1 | nt | nt | -15 | -6 | -1 | nt
Cc1ccc(S(=O)(=O)NCc2ccncc2)cc1C | 33* | 41* | 8 | 26 | 5 | 64
CC(Oc1ccccc1)C(=O)N1CCN=C1SCc1ccccc1F (stereo unspecified) | 40* | -22 | 11 | 3 | 6 | 28
Cc1cccnc1NC(=O)CCn1c(=O)oc2ccccc21 | -2 | 0 | -2 | 4 | 4 | 15
COCC(C)NC(C(=O)Nc1ccc(Cl)c([N+](=O)[O-])c1)c1ccccc1 (stereo unspecified) | 81* | -18 | -5 | -16 | -1 | 11
O=C(NCc1ccc(F)cc1)C1CCCN1C(=O)Nc1ccccc1 (stereo unspecified) | -17 | -22 | -11 | -4 | -2 | 4
Oc1ccc(C2=NN(c3ccccc3)C(c3ccc(F)cc3)C2)cc1 (stereo unspecified) | 58* | 5 | -18 | -1 | 2 | 17
Cc1nc(Nc2ccc(Cl)c(Cl)c2)sc1C(=O)Nc1ccccc1 | 8 | -16 | -10 | 34 | 7 | 69*
CC(c1ccco1)N(C(=O)c1ccccc1NS(=O)(=O)c1ccc(Cl)cc1)c1ccccn1 (stereo unspecified) | -12 | -3 | -3 | -3 | 5 | 32
COc1cc(OC)c(C(=O)O/N=C(\N)c2ccc(C)cc2)cc1OC | -15 | -23 | 11 | -4 | -2 | 36*
CCCCCNC(=O)c1ccc2c(=O)[nH]c3c(C(=O)NCC4CCCO4)sc(=S)n3c2c1 (stereo unspecified) | 2 | -27 | -2 | -8 | 13 | 79*
CCCCc1nc2sc3c(=O)[nH]c(=S)[nH]c3c2c2c1CCC2 | nt | nt | nt | 0 | 1 | nt
CCOC(=O)c1c(C)oc2ccc(O)c(CN(C)C)c12 | -12 | -16 | -2 | 4 | 7 | 9
Cc1cc(Br)cc2c1NC(=O)C2(O)CC(=O)c1ccco1 (stereo unspecified) | 4 | 4 | 1 | 2 | 2 | 11
O=C(COC(=O)c1cc(=O)[nH]c2ccc(Br)cc12)c1ccccc1 | -21 | -38 | 1 | 26 | 41* | 18
COc1cc(-c2nc3ccccn3c2NCc2ccccc2)ccc1SC1CCCCC1 | 62* | -10 | nt | nt | nt | 23
Cc1ccc(Cn2c(=N)c(C(=O)NCCN3CCOCC3)cc3c(=O)n4ccccc4nc32)cc1 | -16 | -4 | -4 | -15 | 1 | 54*
COc1cccc(NC(=O)C(C)OC(=O)CCCNC(=O)c2ccc(Cl)cc2)c1 (stereo unspecified) | 1 | -7 | 13 | -19 | 5 | 8
CCCCC(=O)NC(=S)Nc1cc([N+](=O)[O-])ccc1OC | 41* | -14 | -12 | -42 | 0 | 19
SMILES | CHO parental Ca | OX1R antag-1 | GPR7 antagonist | TAAR1 antagonist | TAAR1 ag | OX1R antag-2
CC(c1ccccc1)N1C(=O)c2ccc(C(=O)Nc3ccccc3C(=O)O)cc2C1=O (stereo unspecified) | -2 | -13 | -7 | -30 | 0 | 70*
C[C@H](O)C#Cc1ccc2c(c1)O[C@@H](CN(C)Cc1ccc(-c3ccccc3)cc1)[C@H](C)CN([C@@H](C)CO)S2(=O)=O | nt | nt | nt | 51* | 6 | nt
Cc1ccc(C2C(C#N)=C(N)Oc3cc(N)ccc32)cc1 (stereo unspecified) | -6 | 0 | -6 | -15 | 5 | 3
COc1ccc(S(=O)(=O)c2nnn(-c3cccc(Cl)c3)c2N)cc1 | 2 | 11 | 20* | 4 | 46* | 18
C=Cc1ccc(N=Cc2c(O)ccc3ccccc23)cc1 | -16 | -37 | 5 | -12 | 4 | 4
Cc1cccnc1NC(=S)NCCc1ccccc1 | -9 | -23 | 10 | -22 | 7 | 15
N/C(=N\OC(=O)CCCCCN1C(=O)c2ccccc2C1=O)c1ccccc1 | -13 | -9 | 5 | 12 | -3 | 62*
Cc1ccc(OCCCCN2CCc3ccccc3C2)cc1 | -21 | -34 | -19 | -18 | 41* | 15
O=C(Nc1ncc(Cc2cc(Cl)ccc2Cl)s1)c1ccc([N+](=O)[O-])cc1 | -29 | -14 | 5 | 2 | 29 | 14
Cc1cccc(NS(=O)(=O)c2nnc(NC(=O)c3ccc(Cl)cc3)s2)c1 | -8 | 11 | -8 | -3 | -2 | 59*
CC(C)(C)C(=O)NC(=S)NNC(=O)C(c1ccccc1)c1ccccc1 | 79* | 93* | 90* | nt | nt | 1
CCOC(=O)c1cnc(-c2ccccc2)nc1Oc1cccc(Cl)c1 | -2 | -20 | -3 | -3 | 18 | 14
Oc1ccccc1C1=NN(c2ccccc2)C(c2ccc(F)cc2)C1 (stereo unspecified) | nt | nt | -12 | -12 | 2 | nt
CCOc1ccc2[nH]c3c(N4CCc5ccccc5C4)ncnc3c2c1 | -16 | -9 | -9 | -8 | 1 | 13
CCCN(CC(=O)Nc1cc(Cl)ccc1Cl)C(=O)/C=C/c1cc(OC)ccc1OC | -19 | 32 | nt | 26 | 12 | 43*
Cc1csc(SCC(=O)c2cc(C)n(Cc3cccs3)c2C)n1 | 42* | 6 | 6 | 35 | 6 | 57
O=C1C(=O)c2cccnc2-c2ncccc21 | nt | nt | nt | 4 | 22 | nt
Cc1ccc(S(=O)(=O)N2CCCN(c3nc4cc(C)ccc4cc3C#N)CC2)cc1 | -21 | 38 | -6 | 4 | -2 | 48*
Cc1ccc(OCCC(=O)NNC(=O)c2ccc(Br)cc2)cc1 | -14 | -35 | nt | -7 | 2 | 15
Cc1ccc(CNC(=O)C2CC(c3ccc(C(F)(F)F)cc3)=NO2)o1 (stereo unspecified) | 62* | 1 | nt | 5 | 2 | 28
